Data from ChEMBL document CHEMBL1158537, “Antibacterial activities of aminoglycoside antibiotics-derived cationic amphiphiles. Polyol-modified neomycin B-, kanamycin A-, amikacin-, and neamine-based amphiphiles with potent broad spectrum antibacterial activity” (2010).

Columns and labels:
Staphylococcus aureus [1] = assay: Antibacterial activity against Staphylococcus aureus ATCC 29213 after 24 hrs by macrobroth dilution method; assay type: functional; details: ATCC 29213, 24 h
Method in brief: (§1)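 Reference strains from the American Type Culture Collection were tested by broth macrodilution following CLSI methodology. The read-out was the minimum inhibitory concentration, reported in μg/mL. The same method was used for the Gram-positive and Gram-negative organisms.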

Staphylococcus aureus [2] = assay: Antibacterial activity against methicillin-resistant Staphylococcus aureus ATCC 33592 after 24 hrs by macrobroth dilution method; assay type: functional; details: ATCC 33592, 24 h; method in brief: as §1
[3] = tested on: Staphylococcus epidermidis; assay: Antibacterial activity against Staphylococcus epidermidis […] after 24 hrs by macrobroth dilution method; assay type: functional
Method in brief: (§2)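 Broth macrodilution was run following CLSI methodology against ATCC reference strains and clinical isolates from the Canadian Intensive Care Unit (CAN-ICU) study, with Gram-positive and Gram-negative organisms tested. The value is the minimum inhibitory concentration, reported in μg/mL.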

[4] = tested on: Staphylococcus epidermidis; assay: Antibacterial activity against methicillin-resistant Staphylococcus epidermidis ATCC 14990 after 24 hrs by macrobroth dilution method; assay type: functional; details: ATCC 14990, 24 h
Streptococcus pneumoniae = assay: Antibacterial activity against Streptococcus pneumoniae ATCC 49619 after 24 hrs by macrobroth dilution method; assay type: functional; details: ATCC 49619, 24 h; method in brief: as §2
Escherichia coli [5] = assay: Antibacterial activity against gentamicin-resistant Escherichia coli ATCC 6174 after 24 hrs by macrobroth dilution method; assay type: functional; details: ATCC 6174, 24 h; method in brief: as §1
Escherichia coli [6] = assay: Antibacterial activity against Escherichia coli ATCC 25922 after 24 hrs by macrobroth dilution method; assay type: functional; details: ATCC 25922, 24 h; method in brief: as §1
Escherichia coli [7] = assay: Antibacterial activity against Escherichia coli CAN-ICU 63074 after 24 hrs by macrobroth dilution method; assay type: functional; details: CAN-ICU 63074, 24 h; method in brief: as §2
Pseudomonas aeruginosa [8] = assay: Antibacterial activity against Pseudomonas aeruginosa ATCC 27853 after 24 hrs by macrobroth dilution method; assay type: functional; details: ATCC 27853, 24 h; method in brief: as §2
Pseudomonas aeruginosa [9] = assay: Antibacterial activity against Pseudomonas aeruginosa CAN-ICU 62308 after 24 hrs by macrobroth dilution method; assay type: functional; details: CAN-ICU 62308, 24 h; method in brief: as §2
[10] = tested on: Stenotrophomonas maltophilia; assay: Antibacterial activity against Stenotrophomonas maltophilia CAN-ICU 62585 after 24 hrs by macrobroth dilution method; assay type: functional; details: CAN-ICU 62585, 24 h; method in brief: as §2
Acinetobacter baumannii = assay: Antibacterial activity against Acinetobacter baumannii CAN-ICU 63169 after 24 hrs by macrobroth dilution method; assay type: functional; details: CAN-ICU 63169, 24 h; method in brief: as §2
Klebsiella pneumoniae = assay: Antibacterial activity against Klebsiella pneumoniae ATCC 13883 after 24 hrs by macrobroth dilution method; details: ATCC 13883, 24 h

| SMILES | MIC (Staphylococcus aureus [1]) | MIC (Staphylococcus aureus [2]) | MIC [3] | MIC [4] | MIC (Streptococcus pneumoniae) | MIC (Escherichia coli [5]) | MIC (Escherichia coli [6]) | MIC (Escherichia coli [7]) | MIC (Pseudomonas aeruginosa [8]) | MIC (Pseudomonas aeruginosa [9]) | MIC [10] | MIC (Acinetobacter baumannii) | MIC (Klebsiella pneumoniae) |
| --- | --- | --- | --- | --- | --- | --- | --- | --- | --- | --- | --- | --- | --- |
| NC[C@@H]1O[C@H](O[C@H]2[C@@H](OC(=O)Nc3ccccc3)[C@H](O[C@@H]3[C@@H](OC(=O)Nc4ccccc4)[C@H](N)C[C@H](N)[C@H]3O[C@H]3O[C@H](CN)[C@@H](OC(=O)Nc4ccccc4)[C@H](OC(=O)Nc4ccccc4)[C@H]3N)O[C@@H]2COC(=O)Nc2ccccc2)[C@H](N)[C@@H](OC(=O)Nc2ccccc2)[C@@H]1OC(=O)Nc1ccccc1.O=C(O)C(F)(F)F | 1 µg/mL | 1 µg/mL | 0.5 µg/mL | 0.5 µg/mL | 16 µg/mL | 16 µg/mL | 32 µg/mL | 16 µg/mL | 256 µg/mL | 128 µg/mL | 4 µg/mL | 32 µg/mL | 256 µg/mL |
| NCC[C@H](OC(=O)Nc1ccccc1)C(=O)N[C@@H]1C[C@H](N)[C@@H](C[C@H]2O[C@H](CN)[C@@H](OC(=O)Nc3ccccc3)[C@H](OC(=O)Nc3ccccc3)[C@H]2OC(=O)Nc2ccccc2)[C@H](OC(=O)Nc2ccccc2)[C@H]1O[C@H]1O[C@H](COC(=O)Nc2ccccc2)[C@@H](OC(=O)Nc2ccccc2)[C@H](N)[C@H]1OC(=O)Cc1ccccc1.O=C(O)C(F)(F)F | 8 µg/mL | 16 µg/mL | 2 µg/mL | 2 µg/mL | 32 µg/mL | 256 µg/mL | 256 µg/mL | 256 µg/mL | > 256 µg/mL | 256 µg/mL | 128 µg/mL | 256 µg/mL | 256 µg/mL |
| CC(C)(C)c1ccc(COC[C@H]2O[C@@H](O[C@@H]3[C@@H](OCc4ccc(C(C)(C)C)cc4)[C@H](N)C[C@H](N)[C@H]3O[C@H]3O[C@H](CN)[C@@H](OCc4ccc(C(C)(C)C)cc4)[C@H](OCc4ccc(C(C)(C)C)cc4)[C@H]3N)[C@H](OCc3ccc(C(C)(C)C)cc3)[C@@H]2O[C@H]2O[C@@H](CN)[C@@H](OCc3ccc(C(C)(C)C)cc3)[C@H](OCc3ccc(C(C)(C)C)cc3)[C@H]2N)cc1.O=C(O)C(F)(F)F | 128 µg/mL | 128 µg/mL | 64 µg/mL | 64 µg/mL | 256 µg/mL | 128 µg/mL | 128 µg/mL | 128 µg/mL | 256 µg/mL | 128 µg/mL | > 128 µg/mL | > 128 µg/mL | > 128 µg/mL |
